Experimental data pooled from the literature.
Target: Casein kinase II subunit alpha' (CSNK2A2, Homo sapiens, UniProt P19784)

| Compound | assay | setting | remaining binding [%] |
| --- | --- | --- | --- |
| CN(CCCC(F)(F)F)c1nccc(-c2cnn3ncccc23)n1 | binding | 1 µM | 92 |
| CNC(=O)[C@@H]1CC[C@@H](n2c(-c3ccc4cnccc4c3)nc3ccc(C(=O)NCc4cccc(C(N)=O)c4)cc32)C1 | binding, competition with immobilised ligand | 1 µM | 100 |
| CN(C)c1ncc(F)c(-c2cnn3ncccc23)n1 | binding | 1 µM | 100 |
| O=C(NCCCN1CCOCC1)c1ccc(Nc2nccc(-c3cc4ccccc4s3)n2)cc1 | binding, competition with immobilised ligand | 1 µM | 19 |
| Cc1cc(C)c(-n2ccn3nc(-c4cccnc4)cc23)cc1NC(=O)c1cc(C#N)cc(S(F)(F)(F)(F)F)c1 | cell-free assay, competition with immobilised ligand | 0.1 µM | 82.4 |
| O=C(c1ccc(Nc2ncc(Cl)c(-c3cc4ccccc4s3)n2)cc1)N1CCC(N2CCCC2)CC1 | binding, competition with immobilised ligand | 1 µM | 0.1 |
| c1cnn2ncc(-c3ccnc(N4CCC45COC5)n3)c2c1 | binding | 1 µM | 24 |
| COc1cc(-c2cn(C3CCc4ccccc4N(CC(F)(F)F)C3=O)nn2)ccc1-n1ccc(C)n1 (stereo not shown) | cell-free assay, competition with immobilised ligand | 1 µM | 84 |
| COc1ncc2cc3ccccc3nc2c1C#N | cell-free assay, competition with immobilised ligand | 5 µM | 97 |
| Cc1cnn2ncc(-c3ccnc(N(C)C)n3)c2c1 | binding | 1 µM | 69 |
| C[C@H](c1ccc(F)cc1)N(Cc1cccc(C(=O)O)c1)C(=O)c1cnc2ccccc2c1 | cell-free assay, competition with immobilised ligand | 1 µM | 86 |
| C[C@H]1CCN(c2nccc(-c3cnn4ncccc34)n2)C1 | binding | 1 µM | 56 |
| O=C(N1CCS(=O)(=O)CC1)N1C[C@H](c2ccc(OC(F)(F)F)cc2)C[C@H](c2nc(C3CC3)no2)C1 | cell-free assay, competition with immobilised ligand | 1 µM | 100 |
| C[C@@H](c1ccc(-n2cnc3c(N)ncnc32)cc1)N1CCc2nn(C)c(Cc3ccccc3)c2C1=O | binding, competition with immobilised ligand | 0.1 µM | 86 |
| Cn1cc(Cl)c2c(Oc3c(F)cc(Nc4cc(Cl)nc(N)n4)cc3F)ccnc21 | cell-free assay, competition with immobilised ligand | 0.1 µM | 89 |
| COc1cnc(Nc2cccc(S(N)(=O)=O)c2)nc1N1CCN(c2ccccc2)C(=O)C1 | binding, competition with immobilised ligand | 1 µM | 86 |
| CCN1CCN(Cc2ccc(C(=O)Nc3ccc(C)c(Oc4ccc5c(c4)CC(=O)N5)c3)cc2C(F)(F)F)CC1 | binding, competition with immobilised ligand | 1 µM | 95 |
| O=C(NCC1CCOCC1)c1n[nH]cc1NC(=O)c1c(F)cccc1F | binding, competition with immobilised ligand | 1 µM | 76 |
| CC(C)(O)c1cncc(-c2nc3ccc(F)cc3n2C2CC2)c1 | cell-free assay, competition with immobilised ligand | 1 µM | 100 |
| O=C(c1ccc(Nc2nccc(-c3cc4ccccc4s3)n2)cc1)N1CCC(N2CCCC2)CC1 | binding, competition with immobilised ligand | 1 µM | 1.8 |
| N[C@@H]1CCN(c2nccc(-c3cnn4ncccc34)n2)C1 | binding | 1 µM | 100 |
| c1cncc(-c2cccc(Nc3nccc(NC4CCCCC4)n3)c2)c1 | binding, competition with immobilised ligand | 10 µM | 65 |
